ChEMBL document CHEMBL1131231, “New azole antifungals. 2. Synthesis and antifungal activity of heterocyclecarboxamide derivatives of 3-amino-2-aryl-1-azolyl-2-butanol” (1998)
≈ marks a conversion by molar mass, not a printed value.

Tests used:
Type in all cases: functional
Candida albicans [1] = assay: In vivo antifungal activity against murine candidosis model after peroral administration with 1 mg/kg at various time intervals. (percent protection for 100% mortality with fluconazole-treated group.); details: route oral
Method in brief: (§1)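 Male mice, groups of 10, infected iv with 0.2 mL Candida albicans at (2–8) × 10⁷ cfu/mL. Oral suspension in 1% Tween + 0.2% carboxymethylcellulose in water, given 1, 4 and 24 h post-infection; vehicle controls and a fluconazole group at the same dose. Survival scored on days 1, 2, 3, 5, 7, 9, reported as % surviving on the day untreated, or fluconazole-treated, mortality reached 100%.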

Candida albicans [2] = assay: In vivo antifungal activity against murine candidosis model after peroral administration with 1 mg/kg at various time intervals. (percent protection for 100% mortality with untreated group); details: route oral; method in brief: as §1
[3] = The compound was tested in vitro for antifungal activity against 10 yeasts.
Method in brief: (§2)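 Agar dilution on Kimmig's agar with 0.5% glycerol; ATCC or clinical isolates, inocula at 10⁵ cfu/mL. Drugs from 800 μg/mL stock in 50% ethanol, 2-fold serial dilutions 80 to 0.03 μg/mL in plates. Incubated 25 °C, 48 h for yeasts, 120 h for filamentous fungi. Value is geometric mean of MICs (μg/mL); >80 taken as 160, ≤0.03 as 0.03.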

[4] = The compound was tested in vitro for antifungal activity against 6 filamentous fungi.; method in brief: as §2
Candida albicans [5] = assay: In vivo antifungal activity against murine candidosis model after peroral administration with 0.5 mg/kg at various time intervals. (percent protection for 100% mortality with untreated group); details: route oral; method in brief: as §1
Candida albicans [6] = assay: In vivo antifungal activity against murine candidosis model after peroral administration with 0.5 mg/kg at various time intervals. (percent protection for 100% mortality with fluconazole-treated group.); details: route oral; method in brief: as §1

## C[C@@H](NC(=O)c1cnn(-c2ccc(C(F)(F)F)cc2)c1C(F)(F)F)[C@](O)(Cn1cncn1)c1ccc(F)cc1F
Candida albicans [1]
  Protection: 0%
Candida albicans [2]
  Protection: 60%
[3]
  MIC: 1.8 µg/mL (≈ 3.13 µM)
[4]
  MIC: 13 µg/mL (≈ 22.6 µM)

## C[C@@H](n1cnc2cc(-c3ccc(S(C)(=O)=O)cc3)sc2c1=O)[C@](O)(Cn1cncn1)c1ccc(F)cc1F
Candida albicans [1]
  Protection: 0%
Candida albicans [2]
  Protection: 40%
[3]
  MIC: 2.3 µg/mL (≈ 4.12 µM)
[4]
  MIC: > 80 µg/mL

## C[C@@H](n1cnc2cc(-c3ccc(C(=N)NO)cc3)sc2c1=O)[C@](O)(Cn1cncn1)c1ccc(F)cc1F
Candida albicans [1]
  Protection: 0%
Candida albicans [2]
  Protection: 90%
[3]
  MIC: 2.4 µg/mL (≈ 4.46 µM)
[4]
  MIC: > 80 µg/mL

## CC(C)c1c(C(=O)N[C@H](C)[C@](O)(Cn2cncn2)c2ccc(F)cc2F)cnn1-c1ccc(Cl)cc1
Candida albicans [1]
  Protection: 0%
Candida albicans [2]
  Protection: 60%
[3]
  MIC: 3.3 µg/mL (≈ 6.41 µM)
[4]
  MIC: > 80 µg/mL

## Cc1c(C(=O)N[C@H](C)[C@](O)(Cn2cncn2)c2ccc(F)cc2F)cnn1-c1ccc(C(F)(F)F)cc1
Candida albicans [1]
  Protection: 80%
Candida albicans [2]
  Protection: 100%
[3]
  MIC: 1.7 µg/mL (≈ 3.27 µM)
[4]
  MIC: 13 µg/mL (≈ 25 µM)

## Cc1c(C(=O)N[C@H](C)[C@](O)(Cn2cncn2)c2ccc(F)cc2F)cnn1-c1ccccc1Cl
Candida albicans [1]
  Protection: 0%
Candida albicans [2]
  Protection: 0%
[3]
  MIC: 11 µg/mL (≈ 22.6 µM)
[4]
  MIC: > 80 µg/mL

## CCCc1c(C(=O)N[C@H](C)[C@](O)(Cn2cncn2)c2ccc(F)cc2F)cnn1-c1ccc(Cl)cc1
Candida albicans [1]
  Protection: 0%
Candida albicans [2]
  Protection: 100%
[3]
  MIC: 1.9 µg/mL (≈ 3.69 µM)
[4]
  MIC: 36 µg/mL (≈ 69.9 µM)

## Cc1c(C(=O)N[C@H](C)[C@](O)(Cn2cncn2)c2ccc(F)cc2F)cnn1-c1ccc(OC(F)(F)F)cc1
Candida albicans [1]
  Protection: 80%
Candida albicans [2]
  Protection: 100%
[3]
  MIC: 2.6 µg/mL (≈ 4.85 µM)
[4]
  MIC: 5.6 µg/mL (≈ 10.4 µM)

## CSc1ccc(-c2cc3ncn([C@H](C)[C@](O)(Cn4cncn4)c4ccc(F)cc4F)c(=O)c3s2)cc1
Candida albicans [1]
  Protection: 0%
Candida albicans [2]
  Protection: 30%
[3]
  MIC: 5.5 µg/mL (≈ 10.5 µM)
[4]
  MIC: > 80 µg/mL

## Cc1c(C(=O)N[C@H](C)[C@](O)(Cn2cncn2)c2ccc(F)cc2F)cnn1-c1cccc(C(F)(F)F)c1
Candida albicans [1]
  Protection: 0%
Candida albicans [2]
  Protection: 100%
[3]
  MIC: 4.6 µg/mL (≈ 8.84 µM)
[4]
  MIC: 20 µg/mL (≈ 38.4 µM)

## C[C@@H](NC(=O)c1cnn(-c2ccc(Cl)cc2)c1C(F)(F)F)[C@](O)(Cn1cncn1)c1ccc(F)cc1F
Candida albicans [1]
  Protection: 50%
Candida albicans [2]
  Protection: 100%
[3]
  MIC: 1.2 µg/mL (≈ 2.22 µM)
[4]
  MIC: 7.1 µg/mL (≈ 13.1 µM)

## C[C@@H](NC(=O)c1cnn(-c2ccc(Cl)cc2)c1)[C@](O)(Cn1cncn1)c1ccc(F)cc1F
Candida albicans [1]
  Protection: 50%
Candida albicans [2]
  Protection: 100%
[3]
  MIC: 1.9 µg/mL (≈ 4.02 µM)
[4]
  MIC: > 80 µg/mL

## C[C@@H](n1cnc2cc(-c3ccc(C(N)=O)cc3)sc2c1=O)[C@](O)(Cn1cncn1)c1ccc(F)cc1F
Candida albicans [1]
  Protection: 20%
Candida albicans [2]
  Protection: 100%
[3]
  MIC: 1.3 µg/mL (≈ 2.49 µM)
[4]
  MIC: 45 µg/mL (≈ 86.1 µM)

## Cc1c(C(=O)N[C@H](C)[C@](O)(Cn2cncn2)c2ccc(F)cc2F)cnn1-c1ccc(Cl)cc1
Candida albicans [1]
  Protection: 60%
Candida albicans [2]
  Protection: 80%
[3]
  MIC: 1.8 µg/mL (≈ 3.7 µM)
[4]
  MIC: 16 µg/mL (≈ 32.9 µM)

## Cc1c(S(=O)(=O)c2ccc(Cl)cc2)csc1C(=O)N[C@H](C)[C@](O)(Cn1cncn1)c1ccc(F)cc1F
Candida albicans [1]
  Protection: 0%
Candida albicans [2]
  Protection: 70%
[3]
  MIC: 1.6 µg/mL (≈ 2.82 µM)
[4]
  MIC: 11 µg/mL (≈ 19.4 µM)

## Cc1c(C(=O)N[C@H](C)[C@](O)(Cn2cncn2)c2ccc(F)cc2F)cnn1-c1cc(Cl)cc(Cl)c1
Candida albicans [1]
  Protection: 0%
Candida albicans [2]
  Protection: 20%
[3]
  MIC: 19 µg/mL (≈ 36.4 µM)
[4]
  MIC: > 80 µg/mL

## Cc1nn(-c2ccc(Cl)cc2)c(C)c1C(=O)N[C@H](C)[C@](O)(Cn1cncn1)c1ccc(F)cc1F
Candida albicans [1]
  Protection: 20%
Candida albicans [2]
  Protection: 90%
[3]
  MIC: 1.5 µg/mL (≈ 2.99 µM)
[4]
  MIC: 8.9 µg/mL (≈ 17.8 µM)

## C[C@@H](n1cnc2cc(-c3ccc(F)cc3)sc2c1=O)[C@](O)(Cn1cncn1)c1ccc(F)cc1F
Candida albicans [1]
  Protection: 100%
Candida albicans [2]
  Protection: 100%
[3]
  MIC: 0.4 µg/mL (≈ 0.804 µM)
[4]
  MIC: 2.2 µg/mL (≈ 4.42 µM)

## Cc1cc2ncc(C(=O)N[C@H](C)[C@](O)(Cn3cncn3)c3ccc(F)cc3F)c(C)n2n1
Candida albicans [1]
  Protection: 0%
Candida albicans [2]
  Protection: 20%
[3]
  MIC: 70 µg/mL (≈ 159 µM)
[4]
  MIC: > 80 µg/mL

## Cc1c(C(=O)N[C@H](C)[C@](O)(Cn2cncn2)c2ccc(F)cc2F)cnn1-c1c(Cl)cccc1Cl
Candida albicans [1]
  Protection: 0%
Candida albicans [2]
  Protection: 0%
[3]
  MIC: 21 µg/mL (≈ 40.3 µM)
[4]
  MIC: > 80 µg/mL

## Cc1c(C(=O)N[C@H](C)[C@](O)(Cn2cncn2)c2ccc(F)cc2F)cnc2cc(-c3ccc(Cl)cc3)nn12
Candida albicans [1]
  Protection: 0%
Candida albicans [2]
  Protection: 100%
[3]
  MIC: 1.4 µg/mL (≈ 2.6 µM)
[4]
  MIC: 6.3 µg/mL (≈ 11.7 µM)

## C[C@@H](n1cnc2cc(-c3ccc(C(=N)NC#N)cc3)sc2c1=O)[C@](O)(Cn1cncn1)c1ccc(F)cc1F
Candida albicans [1]
  Protection: <20%
Candida albicans [2]
  Protection: 100%
[3]
  MIC: 2.7 µg/mL (≈ 4.94 µM)
[4]
  MIC: 80 µg/mL (≈ 146 µM)

## COc1ccc(-n2ncc(C(=O)N[C@H](C)[C@](O)(Cn3cncn3)c3ccc(F)cc3F)c2C)cc1
Candida albicans [1]
  Protection: 0%
Candida albicans [2]
  Protection: 0%
[3]
  MIC: 6.1 µg/mL (≈ 12.6 µM)
[4]
  MIC: 23 µg/mL (≈ 47.7 µM)

## C[C@@H](NC(=O)c1cnn(-c2ccc(Cl)cc2)c1C(C)(C)C)[C@](O)(Cn1cncn1)c1ccc(F)cc1F
Candida albicans [1]
  Protection: 0%
Candida albicans [2]
  Protection: 0%
[3]
  MIC: 4.6 µg/mL (≈ 8.7 µM)
[4]
  MIC: > 80 µg/mL

## C[C@@H](NC(=O)c1cnn(-c2ccc(Cl)cc2)c1C1CC1)[C@](O)(Cn1cncn1)c1ccc(F)cc1F
Candida albicans [1]
  Protection: 0%
Candida albicans [2]
  Protection: 100%
[3]
  MIC: 1.8 µg/mL (≈ 3.51 µM)
[4]
  MIC: > 80 µg/mL

## C[C@@H](n1cnc2cc(-c3ccc(C4=NCCO4)cc3)sc2c1=O)[C@](O)(Cn1cncn1)c1ccc(F)cc1F
Candida albicans [1]
  Protection: 20%
Candida albicans [2]
  Protection: 100%
[3]
  MIC: 1.9 µg/mL (≈ 3.46 µM)
[4]
  MIC: > 80 µg/mL

## C[C@@H](NC(=O)c1cnn(-c2ccc(Cl)cc2)c1N)[C@](O)(Cn1cncn1)c1ccc(F)cc1F
Candida albicans [1]
  Protection: 0%
Candida albicans [2]
  Protection: 80%
[3]
  MIC: 2.7 µg/mL (≈ 5.53 µM)
[4]
  MIC: 45 µg/mL (≈ 92.2 µM)

## CC(=O)ONC(=N)c1ccc(-c2nc(C)c(C(=O)N[C@H](C)[C@](O)(Cn3cncn3)c3ccc(F)cc3F)s2)cc1
Candida albicans [5]
  Protection: 70%
Candida albicans [6]
  Protection: 0%
[3]
  MIC: 14 µg/mL (≈ 24.6 µM)
[4]
  MIC: 45 µg/mL (≈ 79 µM)

## C[C@@H](n1cnc2cc(-c3ccc([N+](=O)[O-])cc3)sc2c1=O)[C@](O)(Cn1cncn1)c1ccc(F)cc1F
Candida albicans [1]
  Protection: 90%
Candida albicans [2]
  Protection: 100%
[3]
  MIC: 5.9 µg/mL (≈ 11.2 µM)
[4]
  MIC: > 80 µg/mL

## Cc1c(C(=O)N[C@H](C)[C@](O)(Cn2cncn2)c2ccc(F)cc2F)cnn1-c1ccc(F)cc1F
Candida albicans [1]
  Protection: 0%
Candida albicans [2]
  Protection: 0%
[3]
  MIC: 5.3 µg/mL (≈ 10.9 µM)
[4]
  MIC: 63 µg/mL (≈ 129 µM)

## C[C@@H](NC(=O)c1ccc(C(F)(F)F)cc1)[C@](O)(Cn1cncn1)c1ccc(F)cc1F
Candida albicans [5]
  Protection: 100%
Candida albicans [6]
  Protection: 100%
[3]
  MIC: 4.6 µg/mL (≈ 10.4 µM)
[4]
  MIC: 22 µg/mL (≈ 50 µM)

## Cc1c(C(=O)N[C@H](C)[C@](O)(Cn2cncn2)c2ccc(F)cc2F)cnn1-c1ccc(Br)cc1
Candida albicans [1]
  Protection: 50%
Candida albicans [2]
  Protection: 100%
[3]
  MIC: 2 µg/mL (≈ 3.76 µM)
[4]
  MIC: 13 µg/mL (≈ 24.5 µM)

## CC(=O)ONC(=N)c1ccc(-c2cc3ncn([C@H](C)[C@](O)(Cn4cncn4)c4ccc(F)cc4F)c(=O)c3s2)cc1
Candida albicans [1]
  Protection: 0%
Candida albicans [2]
  Protection: 60%
[3]
  MIC: 3.7 µg/mL (≈ 6.38 µM)
[4]
  MIC: 36 µg/mL (≈ 62.1 µM)

## C[C@@H](NC(=O)c1csc(-c2ccc(Cl)cc2)n1)[C@](O)(Cn1cncn1)c1ccc(F)cc1F
Candida albicans [5]
  Protection: 0%
Candida albicans [6]
  Protection: 0%
[3]
  MIC: 4.5 µg/mL (≈ 9.18 µM)
[4]
  MIC: > 80 µg/mL
